A selection: hits, their analogues and other compounds. The true share with any hit is near 4.5%.
OX1R antag-1 – antagonists of human orexin 1 receptor (OX1R); O43613; OX1R-expressing cells, FRET antagonist read-out; inhibition, % at 6.6 µM; 330,000 compounds, 1.8% hits; in the data active = inhibition mostly above about 38%, no sharp cut-off; inactive = mostly below about 40%;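 also: 0% = agonist challenge alone and 100% = reference antagonist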
TAAR1 antagonist – human TAAR1 antagonism. Q96RJ0. CHO RD-HGA16 TAAR1, Fluo-8 calcium fluorescence, antagonist. inhibition, % at 3 µM. 360,000 compounds, 1.5% hits;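 active = inhibition above a per-plate cutoff, the mean inhibition of test compounds on that plate plus 3 SD, cut at about 49% in these data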;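 also: 0% = DMSO plus EC80 beta-PEA response and 100% = DMSO alone without agonist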
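System: CHO RD-HGA16 cells bearing hTAAR1. Reagent: EC80 β-phenethylamine stimulus. Schedule: seeding 17-24 h prior, 75-min 37 °C, 30-min RT dye loading. Signal: Fluo-8 intracellular calcium dye fluorescence, real-time kinetic reads. Read-out: % inhibition from peak post-agonist over basal fluorescence ratio. Benchmarks: vehicle wells and EC80 agonist wells. Replicates: n of 1.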
TAAR1 agonist – human TAAR1 agonism | Q96RJ0 | CHO RD-HGA16 TAAR1, Fluo-8 calcium fluorescence; vehicle wells 0%, saturating PEA agonist 100% | activation, % at 3 µM | 360,000 compounds, 0.99% hits;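 active = activation above the mean activation of all test compounds in the run plus 3 SD, cut at about 38% in these data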
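Signal – calcium-sensitive Fluo-8 signal, excitation 470-495, emission 515-575 nm · System – RD-HGA16 (CHO) cells co-expressing Gα16 and hTAAR1 · Incubation – 17-24 h seeding, 75 min 37 °C dye, 30 min RT · Compound dosing – 3 µM single concentration · Repeats – no replicates (n 1)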
OX1R antag-2 – human HCRTR1 antagonism. O43613. CHO/OX1R cells, Fluo-8 calcium fluorescence, orexin A. inhibition, % at 5 µM. 330,000 compounds, 0.43% hits;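 active = inhibition above its plate's threshold, mean inhibition of all tested compounds on the plate plus 3 SD, cut at about 37% in these data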;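 also: 0% = orexin A challenge wells and 100% = SB-334867-A antagonist wells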
GPR7 antagonist – antagonists of human GPR7 (neuropeptides B/W receptor 1); 290,000 compounds, 1.1% hits; GPR7-expressing cells, fluorescence antagonist assay; inhibition, % at 4.4 µM; P48145; in the data active = inhibition above about 16%, passing the limit was not always enough;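 also: cells stimulated with the agonist NPW; 0% = agonist with vehicle and 100% = vehicle without agonist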
Target sequence (P48145 whole entry, looked up): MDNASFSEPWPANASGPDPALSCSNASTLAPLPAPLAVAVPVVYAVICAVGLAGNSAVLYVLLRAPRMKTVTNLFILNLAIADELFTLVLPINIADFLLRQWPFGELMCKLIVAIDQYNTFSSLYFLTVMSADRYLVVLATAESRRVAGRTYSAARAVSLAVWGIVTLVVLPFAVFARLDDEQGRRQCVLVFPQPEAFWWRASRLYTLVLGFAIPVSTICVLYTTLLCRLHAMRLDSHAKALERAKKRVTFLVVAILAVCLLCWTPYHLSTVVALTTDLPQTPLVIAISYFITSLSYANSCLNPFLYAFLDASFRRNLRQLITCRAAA
CHO parental Ca – signal in parental CHO cells, OX1R antagonist counter-screen. parental CHO-K1, ATP-induced calcium, Fluo-8 fluorescence. 330,000 compounds, 0.63% hits. inhibition, % at 5.6 µM;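 active = inhibition above that plate's mean sample inhibition plus 3 SD, cut at about 26% in these data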;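 also: 0% = ATP-challenged DMSO wells and 100% = DMSO wells without ATP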
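test system = CHO parental line | reagent = ATP stimulus | measured by = intracellular calcium via Fluo-8 no-wash fluorescent dye | control set = ATP and no-ATP DMSO wells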
OX1R Fluo8 conf – OX1R (human) antagonism, confirmed | shares compounds with OX1R antag-2 | CHO/OX1R cells, orexin A calcium Fluo-8 fluorescence | inhibition, % at 5 µM | 1,100 compounds, 38% hits | AID 492963; in the data active = inhibition above about 29%;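 also: 0% = agonist challenge alone and 100% = reference antagonist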
CHO Ca triplic – signal in parental CHO cells, OX1R antagonist counter-screen; 1,100 compounds, 9.3% hits; parental CHO-K1, ATP-induced calcium, Fluo-8 fluorescence; AID 492965; shares compounds with OX1R antag-2; inhibition, % at 5.6 µM;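 active = inhibition above a per-plate limit, the mean inhibition of that plate's test compounds plus 3 SD, cut at about 25% in these data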;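 also: 0% = ATP challenge with DMSO and 100% = DMSO without ATP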
Active calls of the source: *; nt = not tested or not shown.

SMILES	OX1R antag-1	TAAR1 antagonist	TAAR1 agonist	OX1R antag-2	GPR7 antagonist	CHO parental Ca	OX1R Fluo8 conf	CHO Ca triplic
CC(C)c1ccc(CNc2cc(N3CCCC3)ccc2[N+](=O)[O-])cc1	8	-8	1	53*	1	8	-7	39*
Cc1nc2c(-c3ccc(Cl)cc3)cnn2c2c1CCC2	45	-13	1	40*	-11	-9	34*	-18
COC(=O)c1c(NC(=O)c2nc3nc(C)cc(C(F)F)n3n2)sc2c1CCC2	5	-9	7	-9	-9	-14	nt	nt
O=C(NCC(=O)N(c1ccccc1F)C(C(=O)NC1CCCC1)c1cccnc1)c1ccco1 (configuration not stated)	16	-7	2	-3	4	-12	nt	nt
CC(C)(CO)NS(=O)(=O)c1ccc2c(c1)C(=O)c1cc(S(=O)(=O)NC(C)(C)CO)ccc1-2	37	-3	5	-14	-10	-2	nt	nt
O=C(Nc1cccc2c(=O)[nH][nH]c(=O)c12)c1ccc([N+](=O)[O-])cc1	nt	-11	-1	nt	nt	nt	nt	nt
Cc1nc(SCc2nc3ccc(C(=O)c4ccccc4)cc3[nH]2)c2oc3ccccc3c2n1	31	25	10	27	nt	-18	nt	nt
O=[N+]([O-])c1ccc(Nc2ccc3ccccc3c2)nc1	35	25	-2	46*	1	0	22	4
C=CCNC(=S)NC(=O)c1oc2ccccc2c1C	21	3	3	40	-14	5	38*	-13
FC(F)(F)c1nnc(Nc2ccc(Cl)cc2)s1	9	-11	9	42*	2	17	-9	-3
Cc1ccc(/C=C2\Sc3ccccc3C2=O)s1	13	0	1	30	7	-22	34*	-1
NC(=O)CCn1nc(-c2ccc(Cl)cc2)c2ccccc2c1=O	23	-4	-1	-21	-7	-10	nt	nt
CCc1ccc(-c2cc(C)no2)cc1S(=O)(=O)NCCN1CCC(C)CC1	11	-22	0	-28	-2	-34	nt	nt
Cc1noc(C)c1COc1ccc(C(=O)OCC(=O)N2c3ccccc3NC(=O)C2(C)C)cc1	16	67*	31	29	0	-13	47*	5
COc1ccc(C(=O)Nc2ccc(Cl)c(S(=O)(=O)Nc3ccccc3OC)c2)cc1	30	41	5	32	14	-3	15	3
COc1ccc(NC(=O)CCc2nc(-c3ccc(C)cc3)no2)cc1Cl	56	13	24	34	-15	16	5	6
Cc1cc(C(=O)N[C@H](c2ccccc2)[C@@]2(C)C[C@@H]2[C@@H](C)C(=O)Nc2ccc3ccccc3c2)n(C)n1	52	19	30	41	9	-2	12	-11
O=C(CSc1ncc(-c2ccc(F)cc2)n1Cc1ccco1)Nc1nccs1	46	40	46*	22	-1	12	16	-9
Cc1ccc(NC(=O)Cn2nc(C(=O)O)c3ccccc3c2=O)cc1S(=O)(=O)N1CCCCC1	14	26	6	41*	nt	4	12	0
CCCc1nc2ccccc2c(C(=O)OCC(=O)Nc2ccc(S(=O)(=O)N3CCOCC3)cc2)c1CC	-2	22	12	-16	-7	-16	nt	nt
Cc1cccc(NC(=S)NCc2ccccc2Cl)c1C	36	-9	4	66*	2	-5	-9	-11
O=C(c1[nH]c(C(F)(F)F)nc1-c1ccccc1)N1CCOCC1	nt	-23	2	nt	nt	nt	nt	nt
Nc1ccc2c(c1)-c1ccc(F)cc1C2=O	nt	-12	3	nt	nt	nt	nt	nt
CC1(C(=O)NS(=O)(=O)c2ccc(Cl)cc2)CCN1C(=O)Cc1ccccc1Cl (configuration not stated)	nt	-10	-1	nt	nt	nt	nt	nt

Screens from PubChem BioAssay.
